STAT1 blocker – inhibitors of IFN-gamma induced STAT1 signaling | 200,000 compounds, 0.35% hits | AID 920 | inhibition, % at 5.5 µM | NIH 3T3 STAT1-luciferase reporter, luminescence;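 active = inhibition above a set limit, the mean inhibition across all tested compounds plus 3 SD, cut at about 34% in these data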
STAT3 act-1 – activators of IL-6 induced STAT3 signaling; U3A cells, IL-6 STAT3-luciferase reporter, luminescence; 100% = signal with IL-6 EC80 alone; activation (% of control), % at 5.6 µM; 190,000 compounds, 0.91% hits; AID 871;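 active = activation above the screen-wide mean of compound activation plus 3 SD, cut at about 130% in these data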
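Test system: STAT3-luciferase reporter U3A cells; Detection: reporter luminescence signal; Times: 1 h compound pre-exposure, 6 h IL-6 stimulation, 37 °C; Benchmarks: IL-6-only high control; Also added: IL-6 stimulus at 33 ng/mL final.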
NF-kB neuron act – compounds increasing NF-kB expression in human neuronal cells; 190,000 compounds, 1.6% hits; fold change at 12.5 µM; NF-kB reporter expression; stronger effect = higher value; in the data active = fold change above about 3.3
STAT3 inh – inhibitors of IL-6 induced STAT3 signaling. U3A cells, IL-6 STAT3-luciferase reporter, luminescence; host cell line lacks STAT1. inhibition, % at 5.5 µM. 190,000 compounds, 0.89% hits;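 active = inhibition above the mean inhibition across all screened compounds plus 3 SD, cut at about 44% in these data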
STAT1 act-1 – activators of IFN-gamma induced STAT1 signaling; 200,000 compounds, 2.6% hits; activation (% of control), % at 5.5 µM; NIH 3T3 STAT1-luciferase reporter, luminescence; 100% = IFN-gamma alone, no compound; AID 932;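 active = activation above the screen-wide mean activation plus 3 SD, cut at about 130% in these data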
APP 5'UTR act – activates APP 5'UTR luciferase reporter | SH-SY5Y APP 5'UTR luciferase reporter, luminescence; zero percent = DMSO vehicle wells | activation, % at 2 µM | 190,000 compounds, 1% hits | AID 1276;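 active = activation above a set limit, based on mean plus 3 SD of controls, cut at about 140% in these data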
STAT3 act-2 – confirmation of STAT3 signaling activators; shares compounds with STAT3 act-1; U3A STAT3-luciferase reporter, IL-6 potentiation, luminescence; U3A cells lack STAT1; 100 means same as IL-6 alone; potentiation (% of control), % at 5.7 µM; 1,200 compounds, 64% hits;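 active = percent activation of the STAT3 luciferase reporter above a set limit taken from the earlier primary screen, cut at about 130% in these data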
NFkB act 2 – activates NF-kappaB, counter-screen to STAT3 activators. shares compounds with STAT3 act-1. human cells, NF-kappaB reporter activation. activation (% of control), % at 5.7 µM. 1,200 compounds, 11% hits. AID 1309; in the data active = activation above about 120%;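 also: reporter induced by TNF-alpha stimulation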
STAT1 act-2 – STAT1 activation in STAT3 activator counter-screen; shares compounds with STAT3 act-1; NIH 3T3 STAT1-luciferase reporter, IFN-gamma, luminescence; activation (% of control), % at 5.7 µM; 1,200 compounds, 13% hits; AID 1318;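 active = activation above the solvent-only control well mean plus 3 SD, set per screening run, cut at about 120% in these data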
A number is an active result; – = inactive; · = no result given. Compounds with a hit are over-represented: about 5.1% of the library has one in this group of screens.

SMILES	STAT1 blocker	STAT3 act-1	NF-kB neuron act	STAT3 inh	STAT1 act-1	APP 5'UTR act	STAT3 act-2	NFkB act 2	STAT1 act-2
Cc1ccc(Nc2nc(-c3sc(NC(=O)c4cccc(Cl)c4)nc3C)cs2)cc1	–	156.3	–	–	–	–	–	–	–
Cc1ccc(C2NC(=O)c3c(sc(C)c3C)N2)c(O)c1 (stereo not given)	–	158	–	–	–	–	159	–	–
COC(=O)c1cccc(NC(=O)CCCOc2cccc(C)c2)c1	–	136.1	–	–	–	–	–	–	–
COC(=O)C1=C(CN2CCc3ccccc32)NC(=O)NC1c1cc(C)ccc1C (stereo not given)	–	–	–	–	–	–	·	·	·
CC(C)NC(=O)NC(=O)COC(=O)c1ccc([N+](=O)[O-])cc1Cl	–	–	–	–	–	–	·	·	·
CCCCC1=NN2C(=N)CC(=O)N=C2S1	–	–	–	–	–	–	·	·	·
COc1cc(C(=O)Nc2ccc(NC(C)=O)cc2)ccc1OCc1ccccc1	–	–	–	–	–	–	·	·	·
CCOc1ccc2nc(SCC(=O)NC(=O)NCc3ccco3)[nH]c2c1	–	–	–	–	–	–	·	·	·
CCN(CC)S(=O)(=O)c1cc(NC(=O)C(C)N2CCc3ccccc32)ccc1C (stereo not given)	–	142	–	–	–	–	141	–	–
O=C(/C(=C(\[O-])c1ccccc1)[n+]1ccc2ccccc2c1)c1ccccc1	–	137.5	–	–	–	–	150.8	–	–
CCc1nc(NCc2ccccn2)c2oc3ccccc3c2n1	·	·	–	·	·	·	·	·	·
CCCCN=c1scc(-c2ccc3c(c2)NC(=O)CO3)n1N=C1CCCC1	–	–	–	–	–	–	·	·	·
Cc1c(CN2CCc3c([nH]c4ccccc34)C2CC(C)C)cnn1C (stereo not given)	–	139	–	–	–	–	143	–	–
O=C(CSc1nc2ccccc2[nH]1)c1ccco1	–	–	–	–	–	–	·	·	·
O=C(NCCc1cccs1)C12CN(Cc3ccccc3)CC1C(c1cccc([N+](=O)[O-])c1)=NO2 (stereo not given)	–	–	–	–	–	–	·	·	·
Cc1cc(C(=O)N/N=C2\CC(=O)CC(C)(C)C2)c(C)n1-c1ccccc1	–	–	–	–	–	–	·	·	·
CNc1oc(-c2ccc(Cl)cc2)nc1P(=O)(c1ccccc1)c1ccccc1	–	–	–	–	–	–	·	·	·
Brc1ccc(/C=N/Nc2ccc3ccccc3n2)cc1	–	–	–	–	–	–	·	·	·
CCS(=O)(=O)Nc1c(C(=O)OC)[nH]c2ccccc12	–	138.7	–	–	–	–	–	–	–
COC(=O)N(C)c1nc2ccccc2s1	–	–	–	–	–	–	·	·	·
Cc1noc(C)c1S(=O)(=O)N(CC(=O)N1CCn2c1nc1ccccc12)c1ccc(C(C)C)cc1	–	149	–	–	–	–	138	–	–
CCOC(=O)Cn1cnc2c(cnn2-c2ccc(Cl)cc2)c1=O	–	–	–	–	–	–	·	·	·
CC(C)=C1C2C=CC1C(C(=O)Nc1cccc(C)c1)C2C(=O)O (stereo not given)	–	160.1	–	–	–	–	144.9	–	–
CCS(=O)(=O)Nc1c(C(=O)O)[nH]c2ccccc12	–	163.6	–	–	–	–	169.0	–	–
O=C(N/N=C/c1ccc(Br)cc1)c1ccccc1-n1cccc1	–	148	–	–	–	–	–	–	–
SMILES	STAT1 blocker	STAT3 act-1	NF-kB neuron act	STAT3 inh	STAT1 act-1	APP 5'UTR act	STAT3 act-2	NFkB act 2	STAT1 act-2
Cc1cc(C)c(C#N)c(SCc2nc3ccccc3[nH]2)n1	–	185	–	–	–	148	165	–	–
COc1ccc(S(=O)(=O)Nc2c(C(=O)O)[nH]c3ccccc23)c(OC)c1	–	166	–	–	–	–	159	–	–
Cn1c(SCC2CCCO2)nnc1-c1cccc([N+](=O)[O-])c1 (stereo not given)	–	–	–	–	–	–	·	·	·
CC(=O)Nc1ccc(S(=O)(=O)N2CC3(C)CC2CC(C)(C)C3)cc1 (stereo not given)	–	137	–	–	–	–	–	–	–
Cn1nc(-c2ccc(Cl)cc2)c2cc(C(=O)N3CCN(c4ccccc4)CC3)sc21	–	138.3	–	–	–	–	142.8	–	–
Cc1ccc(-c2nc(NCc3ccco3)c3ccccc3n2)cc1	–	138.7	–	–	–	–	152.7	–	–
COc1ccc2c(c1)CCc1sc(NC(=O)c3ccco3)nc1-2	–	–	–	–	–	–	·	·	·
CC(=O)Nc1ccc(C(=O)Nc2ccc3c(c2)OCO3)cc1	–	–	–	–	–	–	·	·	·
O=C(c1ccccc1)c1nn(-c2ccc(Cl)cc2)cc1C(=O)c1cc2ccccc2oc1=O	–	136	–	–	–	–	–	–	–
Cc1ccc(S(=O)(=O)Nc2cc(C(F)(F)F)ccc2N2CCOCC2)c(C)c1	–	–	–	–	–	–	·	·	·
COc1ccc(CN2CCN(CCC(C)C)C(CCO)C2)cc1Cn1cncn1 (stereo not given)	–	–	–	–	–	–	·	·	·
Nc1nc(-c2ccc(Cl)cc2)nn1C(=O)c1cccs1	–	146	–	–	–	–	145	–	–
c1ccc2c(c1)CCCN2c1nc2ccccc2n2cnnc12	–	164	–	–	–	–	163	–	–
CCN1CCCC1CNC(=O)c1cc2c(-c3ccc(Cl)cc3)nn(C)c2s1 (stereo not given)	–	170.1	–	–	–	–	155.9	–	–
CCOc1ccc(CN(C)CC(=O)NCc2ccccc2Cl)cc1	–	–	–	–	–	–	·	·	·
CCC(c1nnc(SCC(=O)Nc2ccc(Cl)cc2C(F)(F)F)n1C1CCCCC1)N(C)C (stereo not given)	–	–	–	–	–	–	·	·	·
CC(C)=CCC(C)(C)/C=N/NC(N)=O	·	·	·	·	·	–	·	·	·
Cc1cc2ccccn2c1C(=O)Nc1ccc(Cl)cc1	–	155.9	–	–	–	–	165.9	–	–
COCCNC(=O)C(=O)NNC(=O)COc1ccc(OC)cc1	–	–	–	–	–	–	·	·	·
COc1cc2c(cc1OC)CN(C(=S)Nc1ccc(C)cc1C)CC2	–	–	–	–	–	–	·	·	·
Fc1cccc2sc(Nc3nc4ccccc4s3)nc12	–	177	–	–	–	–	210	129	156
CC(C)COc1ccc(C(=O)Nc2ccc(SC(F)F)cc2)cc1	–	–	–	–	–	–	·	·	·

Screening data: PubChem, several laboratories
